Assays:
[1] = target: Adrenergic receptor alpha-1 (Sus scrofa); assay: Displacement of [3H]prazosin from porcine Adrenergic alpha-1 receptor in porcine brain
[2] = target: T1, Dopamine receptors; D2 & D4 (Homo sapiens) (UniProt P14416+P21917); assay: Selectivity for human dopamine D4.4 receptor over dopamine D2(short) receptor; assay type: protein assay
[3] = Selectivity for human dopamine D4.4 receptor over porcine dopamine D1 receptor
[4] = target: 5-hydroxytryptamine receptor 2A (Sus scrofa, UniProt P50129); assay: Displacement of [3H]ketanserin from 5HT2 receptor in porcine cortical membrane; assay type: cell membranes
D(4) dopamine receptor [5] = target: T2, D(4) dopamine receptor (Homo sapiens, UniProt P21917); assay: Displacement of [3H]spiperone from human dopamine receptor D4.4 in CHO cell membrane; assay type: cell membranes
T2 sequence (P21917 whole entry): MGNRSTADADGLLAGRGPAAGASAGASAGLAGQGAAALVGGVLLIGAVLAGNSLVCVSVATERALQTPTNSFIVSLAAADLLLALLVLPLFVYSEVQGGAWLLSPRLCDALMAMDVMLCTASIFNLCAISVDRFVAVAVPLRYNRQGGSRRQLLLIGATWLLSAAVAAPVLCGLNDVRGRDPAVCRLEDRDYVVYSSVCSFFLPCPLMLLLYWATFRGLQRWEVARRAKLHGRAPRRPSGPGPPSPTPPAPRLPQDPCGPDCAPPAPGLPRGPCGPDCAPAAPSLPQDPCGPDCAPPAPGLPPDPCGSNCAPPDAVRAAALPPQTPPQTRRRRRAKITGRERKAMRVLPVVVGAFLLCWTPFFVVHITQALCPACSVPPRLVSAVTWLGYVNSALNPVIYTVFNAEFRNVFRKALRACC

D(2) dopamine receptor [6] = target: T3, D(2) dopamine receptor (Homo sapiens, UniProt P14416); assay: Displacement of [3H]spiperone from human dopamine receptor D2(short) in CHO cell membrane; assay type: cell membranes
D(3) dopamine receptor = D(3) dopamine receptor (Homo sapiens, UniProt P35462); assay: Displacement of [3H]spiperone from human dopamine receptor D3 in CHO cell membrane; assay type: cell membranes
D(1A) dopamine receptor = D(1A) dopamine receptor (Sus scrofa, UniProt P50130); assay: Displacement of [3H][…] from dopamine receptor D1 in porcine striatal membrane; assay type: cell membranes, Striatum
[7] = target: Dopamine receptors; D3 & D4 (Homo sapiens) (UniProt P35462+P21917); assay: Selectivity for human dopamine D4.4 receptor over dopamine D3 receptor; assay type: protein assay
[8] = target: T1, Dopamine receptors; D2 & D4 (Homo sapiens); assay: Selectivity for human dopamine D4.4 receptor over dopamine D2(long) receptor; assay type: protein assay
D(2) dopamine receptor [9] = target: T3, D(2) dopamine receptor; assay: Displacement of [3H]spiperone from human dopamine receptor D2(long) in CHO cell membrane; assay type: cell membranes
[10] = target: T4, D(4) dopamine receptor (Homo sapiens) (UniProt P21917); assay: Intrinsic activity at human D4.2 receptor assessed as [3H]thymidine incorporation in CHO 10001 cells relative to quinpirole by mitogenesis assay; assay type: functional, cell-based
T4 sequence (whole entry): T2 sequence (P21917 whole entry)
Procedure, shortened: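 CHO10001 cells expressing human D4.2 were seeded at 5000 cells/well, grown 72 h in serum medium, then switched to serum-free medium. Compound was applied for 20 h at 8 concentrations (0.01-10 000 nM) in hexaduplicate. [³H]thymidine (0.02 µCi/well) was added for 2 h and incorporation counted.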

D(4) dopamine receptor [11] = target: T2, D(4) dopamine receptor; assay: Activity at human D4.4 receptor expressed in CHOK1 cells assessed as stimulation of [35S]GTP-gammaS binding; assay type: functional, cell-based, CHO-K1
D(4) dopamine receptor [12] = target: T2, D(4) dopamine receptor; assay: Activity at human D4.2 receptor assessed as [3H]thymidine incorporation in CHO 10001 cells by mitogenesis assay; assay type: functional, cell-based
[13] = target: T4, D(4) dopamine receptor (Homo sapiens); assay: Intrinsic activity at human D4.4 receptor expressed in CHOK1 cells assessed as stimulation of [35S]GTP-gammaS binding relative to quinpirole; assay type: functional, cell-based; conditions: CHO-K1
Procedure, shortened: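 Membranes from CHO cells stably expressing human D4.4 (Bmax 2.25 pmol/mg protein) in HEPES buffer pH 7.4 with 1 µM GDP at 37 °C. Test agent given at eight concentrations (0.01–10 000 nM) in hexaduplicate for 30 min, then 0.1 nM [35S]GTPγS for a further 30 min. Bound label filtered and counted.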

[14] = Selectivity for human dopamine D4.4 receptor over adrenergic alpha-1 receptor
Rattus norvegicus [15] = assay: Penile erection in Sprague-Dawley rat at 5 ug/kg, sc; assay type: functional
Procedure, shortened: (§1)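 Male Sprague-Dawley rats (225-250 g) were dosed s.c. (0.2 mL/rat) or i.c.v. (10 µL/rat, via a stereotaxic guide cannula implanted under chloral hydrate 3 days earlier). Vehicle was ethanol diluted in water to 0.3%. Rats were acclimated 30 min in individual cages, then observed 60 min after injection. Erections were scored as penis emerging from the sheath. Means ± SEM, 6 rats/group; cannula placement was checked histologically.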

Rattus norvegicus [16] = assay: Penile erection in Sprague-Dawley rat at 20 ug/kg, sc; assay type: functional
Procedure, shortened: as §1

Rattus norvegicus [17] = assay: Penile erection in Sprague-Dawley rat at 1 ug, icv; assay type: functional
Procedure, shortened: as §1

Rattus norvegicus [18] = assay: Penile erection in Sprague-Dawley rat at 0.5 ug/kg, icv; assay type: functional; conditions: in the assay text read “0.5 ug/rat” for “0.5 ug/kg”
Procedure, shortened: as §1

D(1A) dopamine receptor, sequence (P50130 whole entry): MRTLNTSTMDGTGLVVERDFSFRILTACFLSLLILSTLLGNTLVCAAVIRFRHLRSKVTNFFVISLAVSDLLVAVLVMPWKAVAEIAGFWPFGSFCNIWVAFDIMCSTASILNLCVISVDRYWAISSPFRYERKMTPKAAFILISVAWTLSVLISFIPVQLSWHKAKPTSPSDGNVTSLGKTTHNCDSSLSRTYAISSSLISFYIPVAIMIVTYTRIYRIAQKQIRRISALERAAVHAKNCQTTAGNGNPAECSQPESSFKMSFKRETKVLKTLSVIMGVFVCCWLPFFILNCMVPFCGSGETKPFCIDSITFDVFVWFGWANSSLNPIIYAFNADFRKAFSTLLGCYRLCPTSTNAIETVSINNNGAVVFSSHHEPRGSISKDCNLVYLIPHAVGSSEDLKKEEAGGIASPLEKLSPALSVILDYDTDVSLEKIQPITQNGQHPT
D(3) dopamine receptor, sequence (P35462 whole entry): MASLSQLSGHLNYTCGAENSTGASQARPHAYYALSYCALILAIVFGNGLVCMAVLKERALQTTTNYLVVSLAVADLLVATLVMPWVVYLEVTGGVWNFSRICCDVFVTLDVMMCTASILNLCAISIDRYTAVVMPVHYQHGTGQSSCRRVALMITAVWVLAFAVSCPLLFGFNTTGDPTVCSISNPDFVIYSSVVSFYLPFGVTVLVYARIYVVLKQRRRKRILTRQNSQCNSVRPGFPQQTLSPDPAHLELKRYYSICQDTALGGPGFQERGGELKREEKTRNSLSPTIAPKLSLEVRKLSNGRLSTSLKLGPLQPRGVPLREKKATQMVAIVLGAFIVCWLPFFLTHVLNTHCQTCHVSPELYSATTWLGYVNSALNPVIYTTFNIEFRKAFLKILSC
5-hydroxytryptamine receptor 2A, sequence (P50129 whole entry): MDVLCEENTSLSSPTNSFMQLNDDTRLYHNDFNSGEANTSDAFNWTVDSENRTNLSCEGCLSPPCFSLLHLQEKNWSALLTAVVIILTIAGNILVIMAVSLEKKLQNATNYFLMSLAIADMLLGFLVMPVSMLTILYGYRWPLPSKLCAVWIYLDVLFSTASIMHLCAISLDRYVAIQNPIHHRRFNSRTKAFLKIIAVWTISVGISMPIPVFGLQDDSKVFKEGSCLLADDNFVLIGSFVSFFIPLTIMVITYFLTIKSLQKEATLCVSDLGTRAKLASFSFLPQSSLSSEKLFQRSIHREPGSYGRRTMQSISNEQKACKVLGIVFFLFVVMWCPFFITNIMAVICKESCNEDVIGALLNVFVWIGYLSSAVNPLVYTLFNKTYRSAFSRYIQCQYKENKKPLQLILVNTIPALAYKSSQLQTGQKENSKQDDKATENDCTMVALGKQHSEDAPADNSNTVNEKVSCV
T1 sequence (P14416 whole entry, looked up, one chain of several): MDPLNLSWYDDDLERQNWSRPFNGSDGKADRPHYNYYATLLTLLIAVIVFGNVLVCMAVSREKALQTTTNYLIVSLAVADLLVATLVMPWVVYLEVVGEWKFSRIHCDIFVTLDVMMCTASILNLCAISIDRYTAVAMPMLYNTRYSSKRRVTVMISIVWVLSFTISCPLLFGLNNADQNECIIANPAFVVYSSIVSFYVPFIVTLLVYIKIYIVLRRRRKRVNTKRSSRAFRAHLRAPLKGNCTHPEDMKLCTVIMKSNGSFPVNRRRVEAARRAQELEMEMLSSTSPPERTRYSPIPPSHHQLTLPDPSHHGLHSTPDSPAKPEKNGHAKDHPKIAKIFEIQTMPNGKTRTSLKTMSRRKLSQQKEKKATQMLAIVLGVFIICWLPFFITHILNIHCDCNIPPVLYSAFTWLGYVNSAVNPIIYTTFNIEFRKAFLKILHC
T3 sequence (P14416 whole entry): as the sequence (P14416 whole entry, looked up, one chain of several) above
Dopamine receptors; D3 & D4 (Homo sapiens), sequence (P35462 whole entry, looked up, one chain of several): as the sequence (P35462 whole entry) above

| Compound | Ki (D(4) dopamine receptor [5]) | Ki (D(2) dopamine receptor [6]) | Ki (D(3) dopamine receptor) | Ki (D(1A) dopamine receptor) | Ki (D(2) dopamine receptor [9]) | Activity [10] | further results |
| --- | --- | --- | --- | --- | --- | --- | --- |
| Fc1ccc(N2CCN(Cc3cn4cccnc4n3)CC2)cc1 | 2800 nM | 49000 nM | 60000 nM | 47000 nM | 55000 nM |  |  |
| N#Cc1ccc2[nH]c(CN3CCN(c4ccc(F)cc4)CC3)cc2c1 |  |  |  | 8600 nM |  |  |  |
| COc1ccccc1N1CCN(Cc2cn3cc(C)cc(N4CCOCC4)c3n2)CC1 | 2.3 nM | 100 nM | 2100 nM | 6400 nM | 210 nM |  |  |
| COc1ccccc1N1CCN(Cc2cn3cc(C)cc(-n4cccn4)c3n2)CC1 | 1.6 nM | 280 nM | 2400 nM | 8700 nM | 530 nM |  |  |
| COc1ccccc1N1CCN(Cc2cn3cc(C)cc(Br)c3n2)CC1 | 0.99 nM | 150 nM | 670 nM | 5600 nM | 240 nM |  |  |
| Fc1ccc(N2CCN(Cc3cn4nc(Cl)ccc4n3)CC2)cc1 | 4 nM | 12000 nM | 5600 nM | 7000 nM | 9900 nM |  |  |
| COc1ccccc1N1CCN(Cc2cn3cc(C)cc(I)c3n2)CC1 | 0.53 nM | 97 nM | 470 nM | 5900 nM | 88 nM | 0% |  |
| Cc1cccc(C(=O)NCN2CCN(c3ccccc3C#N)CC2)c1 |  |  |  |  |  |  | Selectivity ratio [14]: 8 |
| Fc1ccc(N2CCN(Cc3cn4ccncc4n3)CC2)cc1 | 500 nM | 68000 nM | 42000 nM | 15000 nM | 64000 nM |  |  |
| COc1ccccc1N1CCN(Cc2cn3c(-n4cccn4)cccc3n2)CC1 | 0.94 nM | 280 nM | 1000 nM | 27000 nM | 590 nM |  |  |
| CN1CCN(c2ccc3nc(CN4CCN(c5ccc(Cl)c(Cl)c5)CC4)cn3n2)CC1 | 1900 nM | 7800 nM | 880 nM | 13000 nM | 8000 nM |  |  |
| COc1ccccc1N1CCN(Cc2cn3cc(I)ccc3n2)CC1 | 0.33 nM | 72 nM | 600 nM | 6400 nM | 73 nM | 10% | EC50 (D(4) dopamine receptor [12]): 0.52 nM |
| COc1ccccc1N1CCN(Cc2cn3cc(C)cc(-c4ccccc4)c3n2)CC1 | 0.84 nM | 28 nM | 390 nM | 2900 nM | 49 nM |  |  |
| N#Cc1ccc2[nH]c(CN3CCN(c4ccccc4)CC3)cc2c1 |  |  |  | 13000 nM |  |  |  |
| COc1ccccc1N1CCN(Cc2cn3cc(C)cc(C#N)c3n2)CC1 | 1.3 nM | 2700 nM | 3500 nM | 40000 nM | 4200 nM |  | Selectivity ratio [2]: 2080; Selectivity ratio [8]: 3230 |
| Clc1ccc(N2CCN(Cc3cn4nc(N5CCCCC5)ccc4n3)CC2)cc1Cl | 120 nM | 710 nM | 850 nM | 2200 nM | 1100 nM |  |  |

The next lines start with results.

| Ki (D(4) dopamine receptor [5]) | Ki (D(2) dopamine receptor [6]) | Ki (D(3) dopamine receptor) | Ki (D(1A) dopamine receptor) | Ki (D(2) dopamine receptor [9]) | Activity [10] | Compound | further results |
| --- | --- | --- | --- | --- | --- | --- | --- |
| 44 nM | 19000 nM | 3100 nM | 8400 nM | 21000 nM |  | Fc1ccc(N2CCN(Cc3cn4ccccc4n3)CC2)cc1 | Ki [1]: 260 nM; Selectivity ratio [2]: > 440; Selectivity ratio [3]: > 440; Ki [4]: 860 nM; Selectivity ratio [7]: > 440; Selectivity ratio [8]: > 440 |
| 2 nM | 8200 nM | 7700 nM | 5500 nM | 12000 nM | 0% | Clc1ccc(N2CCN(Cc3cn4nc(Cl)ccc4n3)CC2)cc1 | Ki [4]: 910 nM |
| 0.99 nM | 3700 nM | 1000 nM | 2500 nM | 3500 nM | 0% | Clc1ccc(N2CCN(Cc3cn4cc(Br)ccc4n3)CC2)cc1Cl | Selectivity ratio [2]: > 440; Selectivity ratio [3]: > 440; Selectivity ratio [7]: > 440; Selectivity ratio [8]: > 440 |
| 1.4 nM | 2700 nM | 1700 nM | 2300 nM | 3200 nM | 0% | Clc1ccc(N2CCN(Cc3cn4ccccc4n3)CC2)cc1Cl | Ki [4]: 1200 nM |
| 7 nM | 16000 nM | 8800 nM | 6700 nM | 15000 nM | 6% | Clc1ccc(N2CCN(Cc3cn4ccccc4n3)CC2)cc1 | EC50 (D(4) dopamine receptor [11]): 2.6 nM; Ki [4]: 1200 nM; EC50 (D(4) dopamine receptor [12]): 1.8 nM; Activity [13]: 18% |
| 1.3 nM | 670 nM | 1500 nM | 1500 nM | 1100 nM | 0% | Clc1ccc2nc(CN3CCN(c4ccc(Cl)c(Cl)c4)CC3)cn2n1 | Ki [4]: 1200 nM |
| 0.25 nM | 140 nM | 800 nM | 7100 nM | 130 nM | 0% | COc1ccccc1N1CCN(Cc2cn3cc(Br)ccc3n2)CC1 |  |
|  |  |  |  |  | 46% | COc1ccccc1N1CCN(Cc2cn3ccccc3n2)CC1 | Activity (Rattus norvegicus [15]): 1.02; Activity (Rattus norvegicus [16]): 2.42; Activity (Rattus norvegicus [17]): 2.32; Ki [4]: 5900 nM; Activity (Rattus norvegicus [18]): 1.12; Activity [13]: 57% |
| 1.6 nM | 79 nM | 1400 nM | 7700 nM | 96 nM | 0% | COc1ccccc1N1CCN(Cc2cn3nc(Cl)ccc3n2)CC1 | Ki [4]: 3400 nM |
